The source made the active and inactive calls. The rule behind the calls is not given here.
Experiments:
A-375 [1] = assay: Cell cycle arrest in human A375 cells assessed as accumulation at G0/G1 phase at 4 uM after 24 hrs using propidium iodide staining by FACS; assay type: functional
Procedure, shortened: (§1)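 Treated A375 cells (24 h) were harvested with trypsin-EDTA and fixed in ice-cold 70% ethanol (4 °C, 30 min). After a PBS wash, they were incubated with 1 mg/mL RNase A (37 °C, 30 min) and stained with propidium iodide solution containing trisodium citrate and Triton X-100. DNA content was measured by flow cytometry on 20,000 events. Controls were DMSO-treated.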

A-375 [2] = assay: Induction of apoptosis in human A375 cells assessed as increase in cytochromeC protein level at 4 uM after 24 hrs by Western blotting; assay type: functional, cell-based
Procedure, shortened: (§2)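 A375 cells treated 24 h, then lysed in ice-cold RIPA buffer (1% NP-40, 0.5% deoxycholate, 0.1% SDS, protease inhibitors). Protein was quantified by Bradford, and 30 µg per lane run on 12% SDS-PAGE and transferred to PVDF. Blots were blocked 2 h at RT in TBST with 5% blocking powder, probed with primary antibody overnight at 4 °C, then HRP secondary (1:2000, 1 h RT), and read by chemiluminescence against β-actin loading control.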

A-375 [3] = assay: Induction of apoptosis in human A375 cells assessed as reduction in CDK2 protein level at 4 uM after 24 hrs by Western blotting; assay type: functional, cell-based
Procedure, shortened: (§3)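 A375 cells were treated for 24 h and lysed in ice-cold RIPA buffer (1% NP-40, 0.5% deoxycholate, 0.1% SDS, protease inhibitors). Protein was quantified by Bradford assay, and 30 µg/lane was run on 12% SDS-PAGE and transferred to PVDF. Membranes were blocked 2 h at RT in TBST with 5% blocker, incubated with primary antibody overnight at 4 °C, then with HRP secondary (1:2000, 1 h, RT). Detection was by chemiluminescence, with β-actin as loading control.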

KB = assay: Anticancer activity against human KB cells after 48 hrs by SRB assay; assay type: functional
Procedure, shortened: (§4)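 Grown in RPMI 1640 with 10% FBS and 2 mM L-glutamine at 37 °C, 5% CO2. Seeded at densities set by doubling time, then preincubated 24 h. Continuous 48 h drug exposure at four concentrations (0.1, 1, 10, 100), triplicate wells. Fixed with cold TCA (final 10%) at 4 °C, 60 min. Stained with 0.4% SRB in 1% acetic acid, eluted with 10 mM Tris base, read at 540/690 nm. Percent growth versus control wells.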

A-375 [4] = assay: Induction of apoptosis in human A375 cells assessed as increase in p53 protein level at 4 uM after 24 hrs by Western blotting; assay type: functional, cell-based; procedure, shortened: as §2
A-375 [5] = assay: Cell cycle arrest in human A375 cells assessed as accumulation at S phase at 4 uM after 24 hrs using propidium iodide staining by FACS; assay type: functional; procedure, shortened: as §1
ZR-75-1 = assay: Anticancer activity against human ZR-75-1 cells after 48 hrs by SRB assay; assay type: functional; details: ZR-75-1, 48 h
Procedure, shortened: (§5)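 Cells grown in RPMI 1640 with 10% FBS and 2 mM L-glutamine, plated at densities set by doubling time, and preincubated 24 h at 37 °C, 5% CO2. Compounds were tested at four concentrations (0.1, 1, 10, 100) in triplicate wells with 48 h continuous exposure. Cells were fixed with cold TCA (10% final, 60 min, 4 °C) and stained with 0.4% SRB in 1% acetic acid (20 min, RT). Dye was eluted with 10 mM Trizma base and read at 540 nm (690 nm reference). Percent growth is relative to control wells, plate by plate.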

A-375 [6] = assay: Induction of apoptosis in human A375 cells assessed as increase in PPAR protein level at 4 uM after 24 hrs by Western blotting; assay type: functional, cell-based; procedure, shortened: as §3
SiHa = assay: Anticancer activity against human SiHa cells after 48 hrs by SRB assay; assay type: functional; procedure, shortened: as §5
A-375 [7] = assay: Cell cycle arrest in human A375 cells assessed as accumulation at G2/M phase at 4 uM after 24 hrs using propidium iodide staining by FACS; assay type: functional; procedure, shortened: as §1
A2780 = assay: Anticancer activity against human A2780 cells after 48 hrs by SRB assay; assay type: functional; details: A2780, 48 h; procedure, shortened: as §4
A-375 [8] = assay: Induction of apoptosis in human A375 cells assessed as caspase3 activation at 4 uM after 24 hrs by fluorimetry; assay type: functional, cell-based
Procedure, shortened: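 Caspase-3 activity was measured by a fluorometric assay on lysates of treated and untreated A375 cells.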

For `COc1cc(C2=NOC(c3cc(OC)c(OC)c(OC)c3)C2)ccc1OCCCOc1cc2c(cc1OC)C(=O)N1CCC[C@H]1C=N2` (some centres not stated), the Activity (A-375 [1]) was 98.5%, the Activity (A-375 [2]) was “Active” and the Activity (A-375 [3]) was “Active”. For the same compound, the GI50 (KB) was under 100 nM, the Activity (A-375 [4]) was “Active” and the Activity (A-375 [5]) was 1.1%. The GI50 (ZR-75-1) was under 100 nM, the Activity (A-375 [6]) was “Active” and the GI50 (SiHa) was under 100 nM. The Activity (A-375 [7]) was 0.4%, the GI50 (A2780) was under 100 nM and the Activity (A-375 [8]) was “Active”.

Source: ChEMBL document CHEMBL1240422, “Design, synthesis and biological evaluation of 3,5-diaryl-isoxazoline/isoxazole-pyrrolobenzodiazepine conjugates as potential anticancer agents” (2010)
